Consider 21 molecules from ChEMBL document CHEMBL1156827, “Benzimidazole derivatives as new serotonin 5-HT6 receptor antagonists. Molecular mechanisms of receptor inactivation” (J Med Chem, 2010).

The source made the active and inactive calls. The calls are words filed in the database; no cut-off is given here.

The target of assay [1] is 5-hydroxytryptamine receptor 7 (Homo sapiens, UniProt P34969). Kind of assay: Displacement of [3H]LSD from human 5HT7 receptor expressed in HEK293 cells by liquid scintillation counting. The format is cell-based. In outline: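 Purchased HEK-293 membranes expressing h5-HT7R were incubated with 3 nM [³H]LSD for 120 min at 27 °C. Buffer: 50 mM Tris-HCl, 10 mM MgSO4, 0.5 mM EDTA, pH 7.4. Nonspecific binding was defined with 25 μM clozapine. Samples were filtered onto 0.3% PEI-soaked filters, washed with ice-cold Tris, and counted by scintillation. Ki was derived from IC50 by Cheng-Prusoff.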

Assay [2] addresses T1, 5-hydroxytryptamine receptor 6 (Homo sapiens, UniProt P50406). Kind of assay: Displacement of [3H]LSD from human 5HT6 receptor expressed in HEK293 cells by liquid scintillation counting. The format is cell-based. In outline: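 Buffer: 50 mM Tris-HCl, 10 mM MgCl2, 0.5 mM EDTA, pH 7.4. Nonspecific binding was defined with 500 μM serotonin. Samples were filtered onto 0.5% PEI-soaked filters, washed with ice-cold Tris, and counted by scintillation. Screening was at 10^-6 M; six-point curves were run if displacement exceeded 50%. Ki by Cheng-Prusoff, 2-4 experiments.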

In assay [3] the target is T1, 5-hydroxytryptamine receptor 6. Kind of assay: Agonist activity at human 5HT6 receptor expressed in COS7 cells assessed as stimulation of cAMP accumulation by HTRF assay. Format: functional, cell-based. The conditions noted are these: COS-7. In outline: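 COS-7 cells transfected with human 5-HT6R cDNA, seeded 100000 cells/well, stimulated 24 h post-transfection for 10 min at 37 °C with each tested compound without 5-HT (agonist mode). cAMP quantified by HTRF; activity expressed as percentage of maximal effect obtained with serotonin alone. Three independent experiments in triplicate.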

Assay [4] shares this target. Kind of assay: Antagonist activity at human 5HT6 receptor expressed in COS7 cells assessed as inhibition of serotonin-induced cAMP accumulation by HTRF assay. The format is functional, cell-based, COS-7. In outline:
(§1)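 COS-7 cells were transfected with wild-type or mutant receptor cDNA and seeded at 100000 cells/well. At 24 h post-transfection, cells were stimulated for 10 min at 37 °C with eight concentrations of test ligand plus 100 μM 5-HT. cAMP was read by HTRF. Three independent experiments in triplicate, mean ± SEM.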

Assay [5] addresses 5-hydroxytryptamine receptor 6 (Mus musculus, UniProt Q9R1C8, W283A). Kind of assay: Antagonist activity at mouse 5HT6 receptor W6.48A mutant expressed in COS7 cells assessed as inhibition of serotonin-induced cAMP accumulation by HTRF assay. Format: functional, cell-based, COS-7. In short, it runs like this:
(§2)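 COS-7 cells were transfected with wild-type or mutant receptor cDNA and seeded at 100000 cells/well. At 24 h post-transfection, cells were stimulated for 10 min at 37 °C with eight concentrations of test ligand plus 100 μM 5-HT. cAMP was read by HTRF. […] Three independent experiments in triplicate, mean ± SEM.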

The target in assay [6] is 5-hydroxytryptamine receptor 6 (Mus musculus, UniProt Q9R1C8, C110A). Kind of assay: Antagonist activity at mouse 5HT6 receptor C3.36A mutant expressed in COS7 cells assessed as inhibition of serotonin-induced cAMP accumulation by HTRF assay. Format: functional, cell-based, COS-7. In short, it runs like this: as §1
Assay [7] deals with 5-hydroxytryptamine receptor 6 (Mus musculus, UniProt Q9R1C8, F287A). Kind of assay: Antagonist activity at mouse 5HT6 receptor F6.52A mutant expressed in COS7 cells assessed as inhibition of serotonin-induced cAMP accumulation by HTRF assay. The format is functional, cell-based, COS-7. In outline: as §2
Assay [8] addresses 5-hydroxytryptamine receptor 6 (Mus musculus, UniProt Q9R1C8). Kind of assay: Antagonist activity at mouse wild type 5HT6 receptor expressed in COS7 cells assessed as inhibition of serotonin-induced cAMP accumulation by HTRF assay. Format: functional, cell-based, COS-7. In outline: as §1
Assay [9] can be described thus: Antagonist activity at mouse 5HT6 receptor N6.55A mutant expressed in COS7 cells assessed as inhibition of serotonin-induced cAMP accumulation by HTRF assay. The format is functional, cell-based. The conditions noted are these: cos-7. In short, it runs like this:
as §2

Chain of 5-hydroxytryptamine receptor 7 (P34969 whole entry): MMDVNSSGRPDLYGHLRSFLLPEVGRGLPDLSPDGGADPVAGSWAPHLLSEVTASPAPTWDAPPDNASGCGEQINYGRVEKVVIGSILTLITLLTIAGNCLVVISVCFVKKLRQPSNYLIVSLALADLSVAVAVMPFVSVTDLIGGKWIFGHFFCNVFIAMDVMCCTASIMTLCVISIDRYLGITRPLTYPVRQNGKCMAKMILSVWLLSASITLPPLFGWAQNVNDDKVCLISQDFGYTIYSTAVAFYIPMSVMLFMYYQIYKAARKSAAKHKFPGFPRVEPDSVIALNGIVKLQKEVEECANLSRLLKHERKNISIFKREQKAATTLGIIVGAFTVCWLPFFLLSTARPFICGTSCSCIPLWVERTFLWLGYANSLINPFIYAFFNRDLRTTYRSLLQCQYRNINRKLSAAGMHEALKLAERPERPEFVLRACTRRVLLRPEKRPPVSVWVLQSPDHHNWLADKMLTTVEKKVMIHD
T1 sequence (P50406 whole entry): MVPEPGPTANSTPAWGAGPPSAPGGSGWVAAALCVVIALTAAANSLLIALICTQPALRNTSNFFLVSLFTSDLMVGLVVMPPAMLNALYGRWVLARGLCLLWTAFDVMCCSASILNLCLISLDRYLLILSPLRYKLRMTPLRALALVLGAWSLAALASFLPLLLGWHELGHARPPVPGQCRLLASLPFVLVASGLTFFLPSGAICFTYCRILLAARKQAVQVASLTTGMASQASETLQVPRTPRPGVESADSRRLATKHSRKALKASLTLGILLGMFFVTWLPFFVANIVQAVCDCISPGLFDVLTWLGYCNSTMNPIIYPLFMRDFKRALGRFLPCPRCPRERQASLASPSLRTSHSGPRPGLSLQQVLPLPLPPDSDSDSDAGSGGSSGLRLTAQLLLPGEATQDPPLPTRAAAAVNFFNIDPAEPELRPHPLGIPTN
Chain of 5-hydroxytryptamine receptor 6 (Mus musculus, UniProt Q9R1C8) (Q9R1C8 whole entry): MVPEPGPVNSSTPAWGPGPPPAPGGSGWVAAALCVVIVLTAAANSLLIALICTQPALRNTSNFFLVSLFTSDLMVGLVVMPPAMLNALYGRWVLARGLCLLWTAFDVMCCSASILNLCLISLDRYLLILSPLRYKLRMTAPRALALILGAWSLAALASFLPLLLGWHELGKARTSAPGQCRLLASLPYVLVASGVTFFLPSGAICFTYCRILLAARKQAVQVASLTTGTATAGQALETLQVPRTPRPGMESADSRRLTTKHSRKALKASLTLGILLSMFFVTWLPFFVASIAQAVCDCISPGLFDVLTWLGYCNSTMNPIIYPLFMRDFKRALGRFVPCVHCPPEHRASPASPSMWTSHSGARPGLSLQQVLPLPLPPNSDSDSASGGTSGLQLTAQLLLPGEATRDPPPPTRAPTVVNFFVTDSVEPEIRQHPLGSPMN
Chain of 5-hydroxytryptamine receptor 6 (Mus musculus, UniProt Q9R1C8, W283A) (Q9R1C8 whole entry W283A): as the sequence (Q9R1C8 whole entry) above, with W283A counted along it
Chain of 5-hydroxytryptamine receptor 6 (Mus musculus, UniProt Q9R1C8, F287A) (Q9R1C8 whole entry F287A): as the sequence (Q9R1C8 whole entry) above, with F287A counted along it
Chain of 5-hydroxytryptamine receptor 6 (Mus musculus, UniProt Q9R1C8, C110A) (Q9R1C8 whole entry C110A): as the sequence (Q9R1C8 whole entry) above, with C110A counted along it

Take `CN1CCN(c2ccc3[nH]c(Cc4ccccc4)nc3c2)CC1`: the values for the Ki in assay [1] and in assay [2] were > 500 nM and > 1000 nM, respectively.
On the same counts, the results for `CN1CCN(c2cccc3[nH]c(C(=O)c4ccccc4)nc23)CC1` are > 500 nM and > 1000 nM.
On the same counts, the results for `CN1CCN(c2ccc3[nH]c(Cc4cccc5ccccc45)nc3c2)CC1` are > 500 nM and > 1000 nM.
The corresponding values for `c1ccc2c(Cc3nc4ccc(N5CCNCC5)cc4[nH]3)cccc2c1` are > 500 nM and > 1000 nM.
Turning to `c1ccc(Cc2nc3c(N4CCNCC4)cccc3[nH]2)cc1`, the Ki in assay [1] was > 500 nM; in assay [4] it was 31 nM; in [2] it was 58 nM. The outcome in assay [3] was inactive.
For the molecule `CN1CCN(c2ccc3[nH]c(C(=O)c4ccc5ccccc5c4)nc3c2)CC1`, the Ki in [1] is > 500 nM; in assay [2] it was > 1000 nM.
Turning to `CN1CCN(c2cccc3[nH]c(C(=O)c4cccc5ccccc45)nc23)CC1`, the Ki in [1] is > 500 nM.
Take `CN1CCN(c2ccc3[nH]c(Cc4ccc5ccccc5c4)nc3c2)CC1`: the Ki in assay [1] was > 500 nM; in assay [2] it was > 1000 nM.
Turning to `c1ccc(Cc2nc3cc(N4CCNCC4)ccc3[nH]2)cc1`, the Ki in assay [1] is > 500 nM; in assay [2], > 1000 nM.
Consider `c1ccc2c(Cc3nc4c(N5CCNCC5)cccc4[nH]3)cccc2c1`, for which the results for the inhibition constant Ki in assay [1], in assay [4] and in assay [2] were > 500 nM, 16 nM and 16 nM, respectively. Moreover, in assay [3], the outcome was inactive.
Consider `O=C(c1ccccc1)c1nc2c(N3CCNCC3)cccc2[nH]1`, for which the inhibition constant Ki in assay [1] is > 500 nM; in [2] it was > 1000 nM.
In the case of `CN1CCN(c2ccc3[nH]c(C(=O)c4ccccc4)nc3c2)CC1`, the values for the Ki in assay [1] and in assay [2] were > 500 nM and > 1000 nM, respectively.
Take `CN1CCN(c2cccc3[nH]c(Cc4ccccc4)nc23)CC1`: the inhibitory constant (Ki) was > 500 nM in assay [1], 16 nM in assay [4] and 66.8 nM in assay [2]. Also, the outcome in assay [3] was inactive.
As to `c1ccc2cc(Cc3nc4ccc(N5CCNCC5)cc4[nH]3)ccc2c1`, the Ki in assay [1] was > 500 nM; in assay [2] it was > 1000 nM.
As for `CN1CCN(c2cccc3[nH]cnc23)CC1`, the Ki in [2] was > 1000 nM.
Turning to `O=C(c1ccc2ccccc2c1)c1nc2cc(N3CCNCC3)ccc2[nH]1`, the inhibitory constant (Ki) in assay [1] was > 500 nM; in assay [2] it was > 1000 nM.
For the molecule `CN1CCN(c2cccc3[nH]c(Cc4cccc5ccccc45)nc23)CC1`, the inhibition constant (Ki) in assay [1] was > 500 nM; in assay [4], 27 nM; in [2], 36.2 nM. In addition, the outcome in [3] was inactive.
As for `CN1CCN(c2ccc3[nH]c(C(=O)c4cccc5ccccc45)nc3c2)CC1`, the inhibitory constant (Ki) was > 500 nM in assay [1] and > 1000 nM in assay [2].
On to `COc1ccc(NS(=O)(=O)c2ccc(I)cc2)cc1N1CCN(C)CC1`, for which the inhibition constant (Ki) was 0.32 nM in assay [5]; 54 nM in assay [6]; 114 nM in assay [7]; 0.75 nM in assay [8]; 27 nM in [9].
Regarding `O=C(c1nc2c(N3CCNCC3)cccc2[nH]1)c1cccc2ccccc12`, the results for the inhibition constant (Ki) in assay [1], in [4] and in assay [2] were > 500 nM, 15 nM and 13 nM, respectively. The outcome in assay [3] was inactive.
For `CN1CCN(c2cccc3[nH]c(C(=O)c4ccc5ccccc5c4)nc23)CC1`, the Ki is > 500 nM in [1] and > 1000 nM in [2].
